Calls of active or inactive are those of the source. No cut-off for these calls is given here.
Experiments:
Plasmodium cynomolgi [1] = test: Antimalarial activity against Plasmodium cynomolgi infected in rhesus monkey assessed as relapse time at 0.5 mg/kg qd for 7 days in presence of chloroquine; format: functional
Plasmodium cynomolgi [2] = test: Antimalarial activity against Plasmodium cynomolgi infected in rhesus monkey assessed as relapse time at 0.375 mg/kg qd for 7 days in presence of chloroquine; format: functional
Plasmodium berghei [3] = test: Antimalarial activity against Plasmodium berghei infected in mouse assessed as change in mean survival time at 1.25 mg/kg (reference value: 6.2 +/- 0.5 days); format: functional
Plasmodium berghei [4] = test: Antimalarial activity against Plasmodium berghei infected in mouse assessed as change in mean survival time at 80 mg/kg (reference value: 6.2 +/- 0.5 days); format: functional
Plasmodium berghei [5] = test: Antimalarial activity against Plasmodium berghei infected in mouse assessed as change in mean survival time at 5 mg/kg (reference value: 6.2 +/- 0.5 days); format: functional
Plasmodium berghei [6] = test: Antimalarial activity against Plasmodium berghei infected in mouse assessed as change in mean survival time at 40 mg/kg (reference value: 6.2 +/- 0.5 days); format: functional
Plasmodium berghei [7] = test: Antimalarial activity against Plasmodium berghei infected in mouse assessed as change in mean survival time at 20 mg/kg (reference value: 6.2 +/- 0.5 days); format: functional
Plasmodium berghei [8] = test: Antimalarial activity against Plasmodium berghei infected in mouse assessed as change in mean survival time at 2.5 mg/kg (reference value: 6.2 +/- 0.5 days); format: functional
Plasmodium berghei [9] = test: Antimalarial activity against Plasmodium berghei infected in mouse assessed as change in mean survival time at 10 mg/kg (reference value: 6.2 +/- 0.5 days); format: functional
Plasmodium berghei [10] = test: Antimalarial activity against Plasmodium berghei infected in mouse assessed as change in mean survival time at 160 mg/kg (reference value: 6.2 +/- 0.5 days); format: functional
Mus musculus [11] = test: Toxicity in mouse infected with Plasmodium berghei assessed as mortality at 640 mg/kg after 2 to 5 days; format: organism-based; set-up: dose 640 mg/kg; settings: in vivo
Mus musculus [12] = test: Toxicity in mouse infected with Plasmodium berghei assessed as mortality at 320 mg/kg after 2 to 5 days; format: organism-based; set-up: dose 320 mg/kg; settings: in vivo
Mus musculus [13] = test: Toxicity in mouse infected with Plasmodium berghei assessed as mortality at 160 mg/kg after 2 to 5 days; format: organism-based; set-up: dose 160 mg/kg; settings: in vivo
Plasmodium cynomolgi [14] = test: Antimalarial activity against Plasmodium cynomolgi infected in rhesus monkey assessed as cured animal at 0.75 mg/kg qd for 7 days measured after 105 days in presence of chloroquine; format: functional, organism-based; set-up: dose 0.75 mg/kg
Outline: (§1)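 Test compounds were given as phosphate salts, with doses expressed as free base, once daily for 7 days together with chloroquine at 2.5 mg per kg body weight. An animal was scored as cured when thick blood films stayed parasite-negative for 105 days or more after the last dose.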

Rhesus monkey = test: Toxicity in rhesus monkey at 0.375 to 0.75 mg/kg; format: organism-based, Macaca mulatta; set-up: dose 0.375-0.75 mg/kg; settings: in vivo
Plasmodium berghei [15] = test: Antimalarial activity against Plasmodium berghei infected in mouse assessed as change in mean survival time at 320 mg/kg (reference value: 6.2 +/- 0.5 days); format: functional
Plasmodium berghei [16] = test: Antimalarial activity against Plasmodium berghei infected in mouse assessed as change in mean survival time at 640 mg/kg (reference value: 6.2 +/- 0.5 days); format: functional
Plasmodium cynomolgi [17] = test: Antimalarial activity against Plasmodium cynomolgi infected in rhesus monkey assessed as cured animal at 0.375 mg/kg qd for 7 days measured after 105 days in presence of chloroquine; format: functional, organism-based; set-up: dose 0.375 mg/kg; outline: as §1
Plasmodium cynomolgi [18] = test: Antimalarial activity against Plasmodium cynomolgi infected in rhesus monkey assessed as cured animal at 0.5 mg/kg qd for 7 days measured after 105 days in presence of chloroquine; format: functional, organism-based; set-up: dose 0.5 mg/kg; outline: as §1

SMILES	MST (Plasmodium berghei [3]) [days]	MST (Plasmodium berghei [4]; 80 mg/kg) [days]	MST (Plasmodium berghei [5]) [days]	MST (Plasmodium berghei [6]; 40 mg/kg) [days]	MST (Plasmodium berghei [7]) [days]	MST (Plasmodium berghei [8]) [days]	MST (Plasmodium berghei [9]) [days]	other results
COc1cc(NC(C)CCCN)c2ncccc2c1.O=P(O)(O)O.O=P(O)(O)O (single isomer, unassigned; (-)) [PRIMAQUINE PHOSPHATE]								Time (Plasmodium cynomolgi [1]): 16 days; Time (Plasmodium cynomolgi [2]): 11 days
CCCCN(CCCC)CCC(O)c1cc2c(Cl)cc(Cl)cc2c2cc(C(F)(F)F)ccc12 (stereo in doubt; (-)-8) [HALOFANTRINE]	0.1	13.2	1.5	12.5	8.9	0.3	5.1	
CCCCN(CCCC)CC(O)c1cc(-c2ccc(C(F)(F)F)cc2)nc(-c2ccc(C(F)(F)F)cc2)c1 (single isomer, unassigned; (-))		13.1		10.5	3.1		1.3	MST (Plasmodium berghei [10]): 19.9 days
CCCCN(CCCC)CC(O)c1cc(-c2ccc(C(F)(F)F)cc2)nc(-c2ccc(C(F)(F)F)cc2)c1 (racemic)					8.6		5.5	
CCCCN(CCCC)CC(O)c1cc(-c2ccc(Cl)c(Cl)c2)nc2c(Cl)cc(Cl)cc12 (racemic)	0.3	22.9	6.1	11.9	14.9	4.1	10.7	
Nc1nc(N)c2c(n1)CCC(S(=O)(=O)c1ccc3ccccc3c1)C2 (single isomer, unassigned; (-))	1.3		4.9		11.3	3.1	7.1	Activity (Mus musculus [11]): Toxic; Activity (Mus musculus [12]): Toxic; Activity (Mus musculus [13]): Toxic
CCCCN(CCCC)CC(O)c1cc(-c2ccc(Cl)c(Cl)c2)nc2c(Cl)cc(Cl)cc12 (single isomer, unassigned; (-))		9		7.8	3.8			MST (Plasmodium berghei [10]): 12.8 days
COc1cc(NC(C)CCCN)c2ncccc2c1 (stereo in doubt; (+)-5)								Activity (Plasmodium cynomolgi [14]): Active
COc1cc(NC(C)CCCN)c2ncccc2c1.O=P(O)(O)O.O=P(O)(O)O (stereo in doubt; (+)-5) [PRIMAQUINE PHOSPHATE]								Activity (Rhesus monkey): Toxic; Time (Plasmodium cynomolgi [1]): 28 days; Time (Plasmodium cynomolgi [2]): 10 days
CCCCN(CCCC)CCC(O)c1cc2c(Cl)cc(Cl)cc2c2cc(C(F)(F)F)ccc12 (stereo in doubt; (+)-8) [HALOFANTRINE]	0.5	16.9	7.5	14.5	11.1	3.1	10.3	
Nc1nc(N)c2c(n1)CCC(S(=O)(=O)c1ccc3ccccc3c1)C2 (single isomer, unassigned; (+))					0.3			MST (Plasmodium berghei [4]): 4.5 days; MST (Plasmodium berghei [6]): 1.7 days; MST (Plasmodium berghei [15]): 9.1 days; MST (Plasmodium berghei [10]): 6.9 days
CCCCN(CCCC)CC(O)c1cc(-c2ccc(C(F)(F)F)cc2)nc(-c2ccc(C(F)(F)F)cc2)c1 (stereo in doubt; (+)-2)		25.6		18.1	10.7		3.9	
CCCCCCCN(CCCCCCC)CC(O)c1cc2ccccc2c2cc(Br)ccc12 (single isomer, unassigned; (+))		4.1		1.7	0.5			MST (Plasmodium berghei [15]; 320 mg/kg): 9.3 days; MST (Plasmodium berghei [16]): 14.9 days; MST (Plasmodium berghei [10]; 160 mg/kg): 6.7 days
Nc1nc(N)c2c(n1)CCC(S(=O)(=O)c1ccc3ccccc3c1)C2 (racemic)	4.9		10.7			7.5	11.9	
COc1cc(NC(C)CCCN)c2ncccc2c1 (racemic)								Activity (Plasmodium cynomolgi [17]): inactive; Activity (Plasmodium cynomolgi [14]): Active; Activity (Plasmodium cynomolgi [18]): Active
COc1cc(NC(C)CCCN)c2ncccc2c1 (single isomer, unassigned; (-))								Activity (Plasmodium cynomolgi [14]): Active
CCCCCCCN(CCCCCCC)CC(O)c1cc2ccccc2c2cc(Br)ccc12 (racemic)		11.3		6.9	2.9			MST (Plasmodium berghei [15]; 320 mg/kg): 25.9 days; MST (Plasmodium berghei [10]; 160 mg/kg): 15.3 days
CCCCN(CCCC)CCC(O)c1cc2c(Cl)cc(Cl)cc2c2cc(C(F)(F)F)ccc12 (racemic) [HALOFANTRINE]			9.3				14.9	
CCCCCCCN(CCCCCCC)CC(O)c1cc2ccccc2c2cc(Br)ccc12 (stereo in doubt; (-)-3)		3.9		2.1	0.3			MST (Plasmodium berghei [15]; 320 mg/kg): 6.1 days; MST (Plasmodium berghei [16]): 11.1 days; MST (Plasmodium berghei [10]; 160 mg/kg): 5.3 days
CCCCN(CCCC)CC(O)c1cc(-c2ccc(Cl)c(Cl)c2)nc2c(Cl)cc(Cl)cc12 (single isomer, unassigned; (+))	0.5		3.5	11.8	10	0.5	6.9	
